The source made the active and inactive calls. The calls are words filed in the database; no cut-off is given here.
Experiments:
[1] = Half life in Sprague-Dawley rat liver microsomes at 1.5 uM preincubated for 5 mins followed by NADPH addition and measured up to 45 mins by LC-MS/MS analysis; format: ADME, Microsome; conditions: time <=50 min
In short: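 Liver microsomes (0.75 mg/mL), human or SD rat, in 0.1 M potassium phosphate pH 7.4 with 3.0 mM MgCl2 and 1.5 µM compound, run in duplicate. After 5 min preincubation at 37 °C, reaction started with 3 mM NADPH. Quenched at 0, 5, 15, 30 and 45 min with ice-cold acetonitrile containing internal standard. Ketanserin served as positive control and a no-NADPH buffer incubation as negative control. LC-MS/MS read-out.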

Rattus norvegicus = experiment: In vivo stimulation of sGC in Sprague-Dawley rat model of hypoxia-induced pulmonary artery hypertension assessed as […] in PKG1 expression in lungs at 10 mg/kg, po administered daily for 2 weeks by Western blot analysis; format: functional, organism-based
In short: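 Hypoxic PAH model in male SD rats (160-200 g) kept at 10% O2 for 4 weeks. Oral dosing at 10 mg/kg daily for 14 days, suspended in 0.5% CMC-Na; control and hypoxia groups received vehicle only. Lungs homogenized in RIPA with protease and phosphatase inhibitors. 30 µg protein run on 10% SDS-PAGE, then PVDF blotting, with β-actin as loading reference. Three independent runs.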

Structure (SMILES): Cc1ccccc1COc1nc2c(cc1-c1nc(N)cc(N)n1)c(C)nn2-c1ccccc1
- half-life at 1.5 µM [1]: 10 min
- Activity (Rattus norvegicus): Active

From ChEMBL document CHEMBL4699492, “Discovery of Novel Pyrazolo[3,4-b] Pyridine Derivatives with Dual Activities of Vascular Remodeling Inhibition and Vasodilation for the Treatment of Pulmonary Arterial Hypertension” (J Med Chem, 2020)
